Screening data as filed in PubChem BioAssay.
Shown are actives, neighbours in structure and some others; about 3.2% of the full set was active somewhere.
mABHD4 FP = inhibitors of mouse ABHD4; Q8VD66; actives 0.54% (n = 370,000); purified mABHD4, FP-Rh probe fluorescence polarization; AID 720543; inhibition, % at 8.92 µM;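 active = inhibition exceeding the mean over every tested compound plus 3 SD, cut at about 30% in these data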
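Test system: mABHD4 protein; Read-out basis: % inhibition; Incubation: 45 min + 60 min at 25 °C; Repeats: single replicate; Technique: fluorescence polarization with parallel and perpendicular emission, 525/598 nm; Compound: 8.92 µM, single dose; Benchmarks: full inhibition S159A mutant plus DMSO, zero as sample-well median.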
DAGLB inhibitor = blocks human DAGLB lipase activity; Q8NCG7; HEK293T DAGLB membrane lysate, EnzChek fluorogenic substrate; inhibition, % at 5.17 µM; actives 0.059% (n = 340,000); AID 504411; in the data active = inhibition above about 34%
HTRA1 inh = inhibitors of human serine peptidase HTRA1; recombinant HTRA1, FP-rhodamine activity-based probe, fluorescence polarization; inhibition, % at 5.96 µM; actives 0.5% (n = 340,000); in the data active = inhibition above about 36%
rCAG binder = binds r(CAG) RNA repeats. r(CAG) RNA repeat, TO-PRO-1 dye displacement fluorescence. inhibition, % at 3 µM. actives 1.3% (n = 370,000). AID 651821;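 active = inhibition above the plate cutoff, the mean of all test compounds on that plate plus 3 SD, cut at about 35% in these data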;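 note: higher means more dye released from RNA so lower well fluorescence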
PRMT1 inh = PRMT1 (human) inhibition, primary screen; Q99873; inhibition, % at 2.79 µM; actives 1.3% (n = 370,000); recombinant PRMT1, activity-based probe fluorescence polarization;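 active = inhibition above about 21% made by adding two undisclosed values, limit read from the data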
Target sequence (Q99873 whole entry, looked up): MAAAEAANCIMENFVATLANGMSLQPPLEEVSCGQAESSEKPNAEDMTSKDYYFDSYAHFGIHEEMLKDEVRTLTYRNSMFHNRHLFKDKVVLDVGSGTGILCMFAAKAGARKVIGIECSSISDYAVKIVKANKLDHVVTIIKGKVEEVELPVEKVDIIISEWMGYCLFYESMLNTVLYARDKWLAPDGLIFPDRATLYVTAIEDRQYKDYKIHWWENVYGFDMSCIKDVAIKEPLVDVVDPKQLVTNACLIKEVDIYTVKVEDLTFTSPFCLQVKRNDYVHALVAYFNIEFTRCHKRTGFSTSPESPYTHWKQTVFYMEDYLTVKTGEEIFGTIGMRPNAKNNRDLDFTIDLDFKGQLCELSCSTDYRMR
LEDGF integ inh = blocks HIV-1 LEDGF/p75-dependent DNA integration; TR-FRET IN-LEDGF/p75 DNA integration, Eu/Cy5; inhibition, % at 3.7 µM; actives 0.64% (n = 370,000); AID 743269;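 active = inhibition above the screen-wide mean plus 3 SD, cut at about 13% in these data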;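 note: signal is the Cy5 over europium emission ratio at 671 and 618 nm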
rCAG binder conf = r(CAG) RNA repeat binding, confirmation; TO-PRO-1 dye displacement fluorescence; actives 70% (n = 4,300); inhibition, % at 3 µM; shares compounds with rCAG binder;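 active = inhibition above a per-plate cutoff, the mean inhibition of sample wells plus 3 SD, cut at about 35% in these data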;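 note: loss of TO-PRO-1 fluorescence as compound displaces dye from 1x1 AA loop RNA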
dCAG dye counter = counter-screen for rCAG RNA binders: DNA CAG dye complex inhibitors; shares compounds with rCAG binder; d(CAG) DNA oligo TO-PRO-1 dye displacement, fluorescence; inhibition, % at 3 µM; actives 94% (n = 4,300);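 active = inhibition above its plate's cutoff, the mean test-well inhibition plus 3 SD, cut at about 4.8% in these data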;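 note: hits displace the dye from DNA and so lower well fluorescence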
DNA CAG DR = DNA CAG dye complex inhibition, dose response counter-screen; AID 686960; IC50, µM; shares compounds with rCAG binder; actives 20% (n = 250); DNA CAG/GTC duplex TO-PRO-1 dye displacement fluorescence; in the data active = IC50 below about 10 µM
PRMT1 inh conf = PRMT1 (human) inhibition, FP confirmation; shares compounds with PRMT1 inh; recombinant His-PRMT1, activity-based probe fluorescence polarization; inhibition, % at 2.79 µM; actives 42% (n = 3,300); AID 687036;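 active = mean inhibition across replicates above the hit cutoff derived for the earlier primary screen, cut at about 22% in these data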
ABHD4 confirm = ABHD4 (mouse) inhibition, FP confirmation; shares compounds with mABHD4 FP; inhibition, % at 8.92 µM; AID 720658; actives 55% (n = 1,800); purified mABHD4, FP-Rh probe fluorescence polarization;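 active = mean inhibition across replicates above the hit cutoff set in the primary screen, cut at about 30% in these data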
Large screens that a line does not name were inactive (follow-up assays come after a bar, where shown).

COc1ccc(NC(=O)c2cc(-c3ccco3)nc3ccccc23)cc1	none
Cc1ccccc1C(=O)NC(=S)Nc1ccccc1[N+](=O)[O-]	none (no result: mABHD4 FP, rCAG binder, PRMT1 inh, LEDGF integ inh)
CCOc1cc2c(c3c1C(c1ccccc1)N(S(=O)(=O)c1ccc(C)cc1)C3)C(=O)C=CC2=O (configuration not stated)	mABHD4 FP 48.0, rCAG binder 59.9 (no result: DAGLB inhibitor, HTRA1 inh) | rCAG binder conf 54.2 | dCAG dye counter 25.3 | ABHD4 confirm 59.9
O=C(CSc1nc2[nH]ncc2c(=O)[nH]1)Nc1cccc(Cl)c1	none
Cc1cc(C(c2ccc(C)o2)c2ccc(C)o2)c(O)c([N+](=O)[O-])c1	mABHD4 FP 43.5, rCAG binder 54.1 | rCAG binder conf inactive | dCAG dye counter 8.5 | ABHD4 confirm inactive
CC(C)=C1C(=O)NN(c2ccc(F)c(Cl)c2)C1=O	mABHD4 FP 32, rCAG binder 83 | rCAG binder conf inactive | dCAG dye counter 6.8 | ABHD4 confirm inactive
Cc1ccccc1S(=O)(=O)N1C[C@H]2CON(C)[C@H]2C[C@H]1c1cccc(-c2ccc(C#N)cc2)c1	none
Cc1ccccc1NC(c1cccc(Cl)c1)c1nnnn1C1CCCCC1 (configuration not stated)	none
O=C(C#Cc1ccccc1)Nc1ccccc1F	none
Nc1ccc2c(O)cc(S(=O)(=O)O)cc2c1	mABHD4 FP 39, rCAG binder 87, LEDGF integ inh 40 (no result: PRMT1 inh) | rCAG binder conf inactive | dCAG dye counter 9.7 | ABHD4 confirm inactive
Cc1cccc2c1c1ccc3c(c1n2C)C(=O)C=CC3=O	mABHD4 FP 48, rCAG binder 39 | rCAG binder conf inactive | dCAG dye counter 13 | ABHD4 confirm 71
Cc1cc(Br)cn2c(Cc3ccccc3)c(-c3cccc(Cl)c3)nc12	none (no result: DAGLB inhibitor, HTRA1 inh)
COc1ccc(NC(=O)c2cn(-c3ccccc3)nc2-c2ccncc2)cc1	none
CC(C)(C)c1ccc(S(=O)(=O)NC(=O)C2(C)CCN2C(=O)Cc2ccc(-c3ccccc3)cc2)cc1 (configuration not stated)	mABHD4 FP 45, rCAG binder 72 (no result: DAGLB inhibitor, HTRA1 inh) | rCAG binder conf 86 | dCAG dye counter 49 | ABHD4 confirm inactive
O=C(CN1C(=O)/C(=C2/SC(=S)N(CCS(=O)(=O)O)C2=O)c2ccccc21)Nc1cccc(C(F)(F)F)c1	mABHD4 FP 84.7, rCAG binder 91.5 | rCAG binder conf 93.8 | dCAG dye counter 77.6 | ABHD4 confirm 92.5
COc1ccc(C(=O)OCC(=O)Nc2ncc([N+](=O)[O-])s2)cc1OC	mABHD4 FP 38, rCAG binder 52 | rCAG binder conf 74 | dCAG dye counter 41 | ABHD4 confirm inactive
CN1CCC(N(C)C(=O)c2cc(-c3ccccc3Cl)nc3ccccc23)CC1	none
Cc1ccc(NS(=O)(=O)c2ccc(Cl)c(N=Nc3c(O)[nH]c(=O)[nH]c3=O)c2)cc1Cl	mABHD4 FP 31.0, rCAG binder 66.5 | rCAG binder conf 76.1 | dCAG dye counter 35.7 | ABHD4 confirm 48.3
